NadD inh: blocks S. aureus nicotinate mononucleotide adenylyltransferase; purified NadD enzyme, colorimetric absorbance read-out; inhibition, % at 20 µM; 0.78% of 360,000 active; AID 602399; in the data active = inhibition above about 26%
LMPTP block: blocks human LMPTP phosphatase | inhibition, % at 20 µM | 0.22% of 360,000 active | AID 651560 | recombinant LMPTP-A, OMFP fluorogenic substrate, fluorescence intensity;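 active = compounds that cut the enzyme signal by at least half of the control window in the single-dose screen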
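Assay system: LMPTP-A phosphatase enzyme | Input: 0.625 nM enzyme | Also added: Fluorogenic phosphatase substrate OMFP at 400 µM final | Compound dosing: One test concentration per compound, 20 µM, with 3% DMSO overall | Schedule: 50 min enzyme reaction at room temperature, protected from light | Signal: Fluorescence intensity | Benchmarks: no-enzyme and uninhibited controls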
SUMO1 PPI mod: modulators of human SUMO1-mediated protein-protein interactions | SUMO1 binding to a labelled peptide, TR-FRET, 1 h | inhibition, % at 20 µM | P63165 | 0.33% of 360,000 active; in the data active = inhibition above about 37%
DNMT1 block: inhibitors of human DNMT1; DNMT1 molecular beacon, Hinp1I cleavage, fluorescence; P26358; inhibition (reported as % activation of signal), % at 10 µM; 0.83% of 360,000 active; in the data active = inhibition above about 50%
Target sequence (P26358 504-1616 limits assumed): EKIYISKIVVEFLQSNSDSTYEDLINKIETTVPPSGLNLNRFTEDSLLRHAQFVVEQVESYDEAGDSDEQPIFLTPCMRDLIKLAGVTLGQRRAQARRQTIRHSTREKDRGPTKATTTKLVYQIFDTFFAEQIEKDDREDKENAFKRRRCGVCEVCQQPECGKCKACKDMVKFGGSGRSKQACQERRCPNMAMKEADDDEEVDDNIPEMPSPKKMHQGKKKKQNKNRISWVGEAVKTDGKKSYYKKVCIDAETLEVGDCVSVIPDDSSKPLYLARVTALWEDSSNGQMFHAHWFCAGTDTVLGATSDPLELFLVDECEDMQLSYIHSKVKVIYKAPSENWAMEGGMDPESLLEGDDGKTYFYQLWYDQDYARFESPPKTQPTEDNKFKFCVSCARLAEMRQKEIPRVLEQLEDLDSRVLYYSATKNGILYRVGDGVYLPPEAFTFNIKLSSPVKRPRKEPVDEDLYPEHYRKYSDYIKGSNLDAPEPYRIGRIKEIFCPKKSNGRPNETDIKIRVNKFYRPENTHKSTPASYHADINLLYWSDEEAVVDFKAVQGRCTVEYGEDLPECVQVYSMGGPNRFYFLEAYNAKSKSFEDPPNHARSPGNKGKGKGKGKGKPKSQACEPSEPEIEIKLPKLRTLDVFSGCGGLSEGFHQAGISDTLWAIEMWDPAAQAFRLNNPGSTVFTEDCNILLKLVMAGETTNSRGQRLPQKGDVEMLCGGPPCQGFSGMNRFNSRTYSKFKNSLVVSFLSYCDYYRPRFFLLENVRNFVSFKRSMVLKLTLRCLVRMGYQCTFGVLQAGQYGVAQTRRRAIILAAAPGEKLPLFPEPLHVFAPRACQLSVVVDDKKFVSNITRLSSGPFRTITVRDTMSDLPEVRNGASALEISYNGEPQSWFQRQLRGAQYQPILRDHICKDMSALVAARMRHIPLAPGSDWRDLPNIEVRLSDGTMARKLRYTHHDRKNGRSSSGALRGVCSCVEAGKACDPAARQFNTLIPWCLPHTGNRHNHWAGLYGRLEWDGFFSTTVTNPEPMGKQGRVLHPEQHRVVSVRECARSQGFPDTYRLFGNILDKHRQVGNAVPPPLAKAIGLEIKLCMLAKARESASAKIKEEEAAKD
Scp-1 inhibitor: inhibitors of human Scp-1 phosphatase; Q9GZU7; Recombinant Scp1, phosphopeptide, malachite green phosphate absorbance; inhibition, % at 20 µM; 0.88% of 340,000 active; AID 493091;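 active = inhibition above about 50% at 20 µM, limit read from the data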
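Test system: SCP-1 phosphatase catalytic domain, residues 76-261; measured by: colorimetric phosphate reagent with accelerator and stabiliser, absorbance at 630 nm; timing: enzyme reaction 45 min at room temperature, colour 5 min, stabilisation 30 min; also added: Phosphorylated 17-residue peptide substrate; compound dosing: one concentration, 20 µM, with 1.0% DMSO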
STEP block: blocks human striatal-enriched tyrosine phosphatase | P54829 | recombinant STEP, OMFP fluorogenic substrate, fluorescence | inhibition, % at 20 µM | 0.25% of 360,000 active;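 active = inhibition at 20 µM, scaled per plate between control wells, above about 37%, limit read from the data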
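Material: STEP (striatal-enriched tyrosine phosphatase) enzyme, cell-free | Medium: 50 mM Bis-Tris pH 6.0 with 2.5 mM DTT and 0.005% Tween 20 | Read-out: Percent inhibition scaled to no-enzyme and uninhibited-enzyme controls, plate-pattern corrected | Signal: Fluorescence read at 480 nm ex / 540 nm em | Times: 20 min reaction, room temperature, in the dark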
NadD conf: NadD (S. aureus) inhibition, single concentration confirmation; shares compounds with NadD inh; purified S. aureus NadD, colorimetric enzyme assay; inhibition, % at 20 µM; 13% of 2,000 active; AID 624309; in the data active = inhibition mostly above about 42%, no sharp cut-off; inactive = mostly below about 42%
Of the large screens only hits and unclear results are named; the others gave an inactive call (follow-up assays come after a bar, where shown). An excerpt weighted towards active compounds, which were near 2.3% of everything screened.

CC1CC(C)CN(C(=O)Cc2c(C(=O)O)[nH]c3ccc(Cl)cc23)C1 (configuration not stated)	none
CCOC(=O)c1sc(NC(=O)c2cc(-c3ccccc3C)nc3ccccc23)c(C#N)c1C	NadD inh 48 | NadD conf inactive
CCc1nnc(NS(=O)(=O)c2ccc(N=Cc3c(C)[nH]n(-c4ccc(C)c(C)c4)c3=O)cc2)s1	NadD inh 37 | NadD conf 55
COc1ccc(OCC(=O)NC2CCCN(Cc3ccc(Cl)cc3)C2)cc1 (configuration not stated)	none
NC(=O)C1CCN(C(=O)c2ccc3nc(-c4ccccc4)c(-c4ccccc4)nc3c2)CC1	none
COc1ccccc1NS(=O)(=O)c1ccc(OC)c([N+](=O)[O-])c1	none
O=C(Nc1ccc2c(c1)OCO2)C1Cc2ccccc2CN1S(=O)(=O)c1cccs1 (configuration not stated)	NadD inh 31 | NadD conf inactive
O=C1C=CC(=O)N1c1ccccc1N1C(=O)C=CC1=O	none
C/C(CC1CC(COCC(C)C)OC1=O)=N\Nc1nc(-c2ccccc2)cs1 (configuration not stated)	NadD inh 28.2 | NadD conf inactive
CCCCCCCCOC(=O)c1c(CSC(=N)N)n(C)c2cc(Br)c(OC(C)=O)cc12	NadD inh 42 | NadD conf inactive
CC(=O)Nc1ccc(S(=O)(=O)/N=C2\SCCN2S(=O)(=O)c2ccc(NC(C)=O)cc2)cc1	NadD inh 58 | NadD conf inactive
O=C(NNC(=S)NC(=O)c1sc2ccccc2c1Cl)c1ccc(Cl)cc1	NadD inh 36 | NadD conf inactive
COc1ccc(NS(=O)(=O)c2ccc3nc(COc4ccc5ccccc5c4)[nH]c3c2)cc1	none
CC(C)c1ccc(NC(=O)CSc2nc3ccsc3c(=O)n2Cc2ccc(C(=O)O)cc2)cc1	NadD inh 31.6 | NadD conf inactive
Cc1ccc(C(=O)Nn2c(N)c(S(=O)(=O)c3ccc(C)cc3)c3nc4ccccc4nc32)cc1	NadD inh 30.4 | NadD conf inactive
Cc1c(C(=O)NNC(=O)c2csc(N3CCOCC3)n2)oc2ccc(Br)cc12	NadD inh 32 (no result: Scp-1 inhibitor) | NadD conf inactive
Cc1csc2c(=O)sc(NC(=O)c3ccco3)nc12	none
COc1ccc(CCn2c(N)c(C(=O)NCc3ccco3)c3nc4ccccc4nc32)cc1	none
CNc1ccc(Br)cc(C(=O)/C=C/c2ccc(Cl)cc2Cl)c1=O	NadD inh 62, DNMT1 block 67 | NadD conf inactive
COc1ccc(/C=N/NC(=O)c2cc(Br)ccc2O)cc1Cn1cc(Cl)cn1	NadD inh 38.5 | NadD conf inactive
Cc1ccc(S(=O)(=O)c2nnn3c2nc(N2CCN(c4ccccn4)CC2)c2ccccc23)cc1C	NadD inh 40 | NadD conf inactive
CCCn1c(=O)c(C(=O)NNS(=O)(=O)c2ccc(Cl)cc2)c(O)c2ccccc21	NadD inh 30 | NadD conf inactive
CSc1nsc(/C=C/Nc2ccc(Cl)cc2)c1C#N	none
COc1ccc(C(NC(=O)C2CCN(CCOc3ccc(Cl)cc3)CC2)c2cccs2)cc1 (configuration not stated)	none (no result: Scp-1 inhibitor)
CCOC(=O)c1c(CSC(=N)N)n(-c2ccc(Br)cc2)c2cc(Br)c(OC(C)=O)cc12	none
CCCCc1nc2ccccc2c(=O)n1NC(=O)c1c(O)c2c(n(CC(C)C)c1=O)CCCC2	NadD inh 33 | NadD conf inactive
O=C(O)CC/C(=C\c1cccc(NC(=O)c2ccccc2Cl)c1)c1nc2ccccc2s1	NadD inh 30 | NadD conf inactive
Nc1c(S(=O)(=O)c2ccccc2)c2nc3ccccc3nc2n1Cc1ccco1	none
COc1ccc(C2C3C=CCC(c4cccc(-c5ccc(C)cc5)c4)C3C(=O)N2Cc2ccccc2)cc1Cl (configuration not stated)	NadD inh 36.5 | NadD conf inactive
CCOc1ccc(N=C2SC(C(=O)Nc3ccccc3C#N)C(N)=C2C(=O)Nc2ccc(Cl)cc2)cc1 (configuration not stated)	NadD inh 31 | NadD conf inactive
COCCNc1nc(-c2ccccc2CO)c2sc(-c3ccccc3)cc2n1	none (no result: Scp-1 inhibitor)
Clc1ccc(Cn2c(/C=C/c3ccco3)nc3ccccc32)cc1	NadD inh 34 | NadD conf inactive
CCCCCCCCC(=O)NNC(=O)c1c(O)c2ccccc2n(CCC)c1=O	none
CSc1nnc(-c2sc3cc(C(F)(F)F)cnc3c2-c2ccccc2)n1C	none
Cc1cccc(C2CC3(CC(C)(C)NC(=S)N3)Oc3cc(O)ccc32)c1 (configuration not stated)	none
COc1cc(NS(=O)(=O)c2ccc(NC(=S)NC(=O)c3sc4cc(F)ccc4c3Cl)cc2)nc(OC)n1	NadD inh 35 | NadD conf inactive
O=C(O)c1ccc(/C=N/NC(=O)c2ccc(CN3c4cccc5cccc(c45)S3(=O)=O)cc2)cc1	NadD inh 30 | NadD conf 66
CCN(C(=O)COc1ccc(F)cc1Br)c1c(N)n(Cc2ccccc2)c(=O)[nH]c1=O	none
CN(Cc1ccccc1)C(=O)c1[nH]cnc1C(=O)NCC(=O)OCc1ccccc1	none
COc1cc(-c2ccc(Nc3ccccc3C(=O)O)c(OC)c2)ccc1Nc1ccccc1C(=O)O	NadD inh 50, SUMO1 PPI mod 61, DNMT1 block 109, Scp-1 inhibitor 70 | NadD conf inactive
O=[N+]([O-])c1ccccc1/C=C/C=N/Nc1ccc(S(=O)(=O)Nc2ccc(Cl)cc2)cc1[N+](=O)[O-]	NadD inh 26 | NadD conf inactive
COc1ccc(OC)c(NC(=O)COC(=O)CN2C(=O)NC3(CCCC3)C2=O)c1	none
CCCn1c(C2CCCN2c2nc(-c3cccc(Br)c3)cs2)nc2cc(Cl)c(Cl)cc21 (configuration not stated)	NadD inh 36 | NadD conf inactive
C=CCNC(=S)NNC(=O)c1ccc(=O)n(Cc2ccc(Cl)cc2Cl)c1	none
C[C@H](CO)N1C[C@H](C)[C@@H](CN(C)Cc2ccc(C(=O)O)cc2)Oc2ncc(-c3ccc(C(=O)N(C)C)cc3)cc2C1=O	none (no result: Scp-1 inhibitor)
